Reference: ChEMBL document CHEMBL1154728, “Synthesis of nitroimidazole derived oxazolidinones as antibacterial agents” (Eur J Med Chem, 2010)
Converted amounts (≈) assume the structure as drawn.

Legend:
Streptococcus pyogenes = assay: Antibacterial activity against Streptococcus pyogenes after 24 hrs by spectrophotometry; type: functional
Procedure, shortened: (§1)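 Strains grown on nutrient agar at 37 °C for 24 h, suspended in normal saline with 0.05% Tween 20 to about […] cells/mL (0.5 McFarland). Broth microdilution per NCCLS in Mueller Hinton broth. Compounds dissolved in DMSO at 1 mg/mL (stock), serially two-fold diluted. Growth, drug and negative controls included. Incubation at 35 °C, moist and dark; MIC read spectrophotometrically at 24 h.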

Staphylococcus aureus [1] = assay: Antibacterial activity against […] Staphylococcus aureus ATCC 25923 after 24 hrs by spectrophotometry; type: functional; settings: ATCC 25923, 24 h
Procedure, shortened: (§2)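 Strains grown on nutrient agar at 37 °C for 24 h, then suspended in normal saline with 0.05% Tween 20 at about […] cells/mL (0.5 McFarland). Broth microdilution in Mueller Hinton broth per NCCLS. DMSO stock 1 mg/mL diluted into broth, then two-fold serial dilutions. Plates incubated at 35 °C in a moist, dark chamber. MIC read spectrophotometrically at 24 h.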

Staphylococcus aureus [2] = assay: Antibacterial activity against methicillin resistant Staphylococcus aureus ATCC 70069 after 24 hrs by spectrophotometry; type: functional; settings: ATCC 70069, 24 h; procedure, shortened: as §2
Staphylococcus aureus [3] = assay: Antibacterial activity against […] Staphylococcus aureus ATCC 29213 after 24 hrs by spectrophotometry; type: functional; settings: ATCC 29213, 24 h; procedure, shortened: as §2
Bacillus cereus = assay: Antibacterial activity against Bacillus cereus MTCC 430 after 24 hrs by spectrophotometry; type: functional; settings: MTCC 430, 24 h; procedure, shortened: as §1
Enterococcus faecalis = assay: Antibacterial activity against Enterococcus faecalis MTCC439 after 24 hrs by spectrophotometry; type: functional; settings: MTCC439, 24 h; procedure, shortened: as §1
Klebsiella pneumoniae = assay: Antibacterial activity against Klebsiella pneumoniae ATCC 27736 after 24 hrs by spectrophotometry; type: functional; settings: ATCC 27736, 24 h; procedure, shortened: as §1
L929 [4] = assay: Cytotoxicity against mouse L929 cells assessed as change in morphology at 0.09 ug/ml after 24 hrs by phase contrast microscopy; type: cell-based; settings: l929, 24 h
Procedure, shortened: (§3)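 L929 fibroblasts in DMEM under 5% CO₂, switched to serum-free DMEM at 90% confluency, then exposed to compound for 24 h. Cells were fixed in the wells and stained with Giemsa for 30 min at 37 °C. Morphology was examined by phase contrast microscopy against untreated control cells.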

L929 [5] = assay: Cytotoxicity against mouse L929 cells assessed as change in morphology at 50 ug/ml after 24 hrs by phase contrast microscopy; type: cell-based; settings: l929, 24 h; procedure, shortened: as §3
L929 [6] = assay: Cytotoxicity against mouse L929 cells assessed as cell viability after 24 hrs by MTT assay; type: cell-based; settings: l929, 24 h
Procedure, shortened: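 Mouse fibroblast L929 cells seeded at 1 × 10³ cells per well in DMEM under humidified 5% CO₂. Medium switched to serum-free DMEM at 90% confluency (5 h). Cells exposed 24 h to a two-fold series ([…], then 12.5 down to 0.09). MTT read-out: absorbance at 570 minus 630 nm taken as the viability index.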

## CC(=O)NC[C@H]1CN(c2ccc(N3CCN(CCn4ccnc4[N+](=O)[O-])CC3)c(F)c2)C(=O)O1
Streptococcus pyogenes
  MIC: 0.78 µg/mL (≈ 1.64 µM)
Staphylococcus aureus [1]
  MIC: 12.5 µg/mL (≈ 26.3 µM)
Staphylococcus aureus [2]
  MIC: 6.25 µg/mL (≈ 13.1 µM)
Staphylococcus aureus [3]
  MIC: 12.5 µg/mL (≈ 26.3 µM)
Bacillus cereus
  MIC: 0.78 µg/mL (≈ 1.64 µM)
Enterococcus faecalis
  MIC: 25 µg/mL (≈ 52.6 µM)
Klebsiella pneumoniae
  MIC: 25 µg/mL (≈ 52.6 µM)

## CC(=O)NC[C@H]1CN(c2ccc(N3CCN(CCCn4c([N+](=O)[O-])cnc4C)CC3)c(F)c2)C(=O)O1
Streptococcus pyogenes
  MIC: 1.56 µg/mL (≈ 3.1 µM)
Staphylococcus aureus [1]
  MIC: 12.5 µg/mL (≈ 24.8 µM)
Staphylococcus aureus [2]
  MIC: 6.25 µg/mL (≈ 12.4 µM)
Staphylococcus aureus [3]
  MIC: 12.5 µg/mL (≈ 24.8 µM)
Bacillus cereus
  MIC: 6.25 µg/mL (≈ 12.4 µM)
Enterococcus faecalis
  MIC: 12.5 µg/mL (≈ 24.8 µM)
Klebsiella pneumoniae
  MIC: 1.56 µg/mL (≈ 3.1 µM)

## CC(=O)NC[C@H]1CN(c2ccc(N3CCN(C(=O)Cn4c([N+](=O)[O-])cnc4C)CC3)c(F)c2)C(=O)O1
Streptococcus pyogenes
  MIC: 1.56 µg/mL (≈ 3.1 µM)
Staphylococcus aureus [1]
  MIC: 6.25 µg/mL (≈ 12.4 µM)
Staphylococcus aureus [2]
  MIC: 6.25 µg/mL (≈ 12.4 µM)
Staphylococcus aureus [3]
  MIC: 6.25 µg/mL (≈ 12.4 µM)
Bacillus cereus
  MIC: 1.56 µg/mL (≈ 3.1 µM)
Enterococcus faecalis
  MIC: 6.25 µg/mL (≈ 12.4 µM)
Klebsiella pneumoniae
  MIC: 3.12 µg/mL (≈ 6.2 µM)

## CC(=O)NC[C@H]1CN(c2ccc(N3CCN(CC(O)Cn4c([N+](=O)[O-])cnc4C)CC3)c(F)c2)C(=O)O1 (stereo partly specified)
Streptococcus pyogenes
  MIC: 0.39 µg/mL (≈ 0.751 µM)
Staphylococcus aureus [1]
  MIC: 3.12 µg/mL (≈ 6.01 µM)
Staphylococcus aureus [2]
  MIC: 0.39 µg/mL (≈ 0.751 µM)
Staphylococcus aureus [3]
  MIC: 1.56 µg/mL (≈ 3 µM)
Bacillus cereus
  MIC: 0.78 µg/mL (≈ 1.5 µM)
Enterococcus faecalis
  MIC: 1.56 µg/mL (≈ 3 µM)
Klebsiella pneumoniae
  MIC: > 50 µg/mL

## CC(=O)NC[C@H]1CN(c2ccc(N3CCN(CCn4c([N+](=O)[O-])cnc4C)CC3)c(F)c2)C(=O)O1
Streptococcus pyogenes
  MIC: 0.78 µg/mL (≈ 1.59 µM)
L929 [4]
  Activity: Non-toxic
L929 [5]
  Activity: Toxic
L929 [6]
  Activity: Toxic
Staphylococcus aureus [1]
  MIC: 3.12 µg/mL (≈ 6.37 µM)
Staphylococcus aureus [2]
  MIC: 0.78 µg/mL (≈ 1.59 µM)
Staphylococcus aureus [3]
  MIC: 3.12 µg/mL (≈ 6.37 µM)
Bacillus cereus
  MIC: 0.097 µg/mL (≈ 0.198 µM)
Enterococcus faecalis
  MIC: 3.12 µg/mL (≈ 6.37 µM)
Klebsiella pneumoniae
  MIC: 0.78 µg/mL (≈ 1.59 µM)

## CC(=O)NC[C@H]1CN(c2ccc(N3CCN(CC(O)Cn4cnc([N+](=O)[O-])c4)CC3)c(F)c2)C(=O)O1 (stereo partly specified)
Streptococcus pyogenes
  MIC: 3.12 µg/mL (≈ 6.17 µM)
Staphylococcus aureus [1]
  MIC: 6.25 µg/mL (≈ 12.4 µM)
Staphylococcus aureus [2]
  MIC: 6.25 µg/mL (≈ 12.4 µM)
Staphylococcus aureus [3]
  MIC: 12.5 µg/mL (≈ 24.7 µM)
Bacillus cereus
  MIC: 3.12 µg/mL (≈ 6.17 µM)
Klebsiella pneumoniae
  MIC: > 50 µg/mL

## CC(=O)NC[C@H]1CN(c2ccc(N3CCN(CCCn4ccnc4[N+](=O)[O-])CC3)c(F)c2)C(=O)O1
Streptococcus pyogenes
  MIC: 0.78 µg/mL (≈ 1.59 µM)
Staphylococcus aureus [1]
  MIC: 6.25 µg/mL (≈ 12.8 µM)
Staphylococcus aureus [2]
  MIC: 6.25 µg/mL (≈ 12.8 µM)
Staphylococcus aureus [3]
  MIC: 12.5 µg/mL (≈ 25.5 µM)
Bacillus cereus
  MIC: 6.25 µg/mL (≈ 12.8 µM)
Enterococcus faecalis
  MIC: 12.5 µg/mL (≈ 25.5 µM)
Klebsiella pneumoniae
  MIC: 0.78 µg/mL (≈ 1.59 µM)

## CC(=O)NC[C@H]1CN(c2ccc(N3CCN(CCCn4cnc([N+](=O)[O-])c4)CC3)c(F)c2)C(=O)O1
Streptococcus pyogenes
  MIC: 0.39 µg/mL (≈ 0.797 µM)
L929 [4]
  Activity: Non-toxic
L929 [5]
  Activity: Toxic
L929 [6]
  Activity: Toxic
Staphylococcus aureus [1]
  MIC: 0.78 µg/mL (≈ 1.59 µM)
Staphylococcus aureus [2]
  MIC: 0.78 µg/mL (≈ 1.59 µM)
Staphylococcus aureus [3]
  MIC: 0.78 µg/mL (≈ 1.59 µM)
Bacillus cereus
  MIC: 0.78 µg/mL (≈ 1.59 µM)
Enterococcus faecalis
  MIC: 0.78 µg/mL (≈ 1.59 µM)
Klebsiella pneumoniae
  MIC: 0.78 µg/mL (≈ 1.59 µM)

## CC(=O)NC[C@H]1CN(c2ccc(N3CCN(C(=O)Cn4cnc([N+](=O)[O-])c4)CC3)c(F)c2)C(=O)O1
Streptococcus pyogenes
  MIC: 1.56 µg/mL (≈ 3.19 µM)
Staphylococcus aureus [1]
  MIC: 12.5 µg/mL (≈ 25.5 µM)
Staphylococcus aureus [2]
  MIC: 3.12 µg/mL (≈ 6.37 µM)
Staphylococcus aureus [3]
  MIC: 12.5 µg/mL (≈ 25.5 µM)
Bacillus cereus
  MIC: 6.25 µg/mL (≈ 12.8 µM)
Enterococcus faecalis
  MIC: 25 µg/mL (≈ 51.1 µM)
Klebsiella pneumoniae
  MIC: 25 µg/mL (≈ 51.1 µM)

## CC(=O)NC[C@H]1CN(c2ccc(N3CCOCC3)c(F)c2)C(=O)O1 [LINEZOLID]
Streptococcus pyogenes
  MIC: 1.56 µg/mL (≈ 4.62 µM)
Staphylococcus aureus [1]
  MIC: 1.56 µg/mL (≈ 4.62 µM)
Staphylococcus aureus [2]
  MIC: 1.56 µg/mL (≈ 4.62 µM)
Staphylococcus aureus [3]
  MIC: 3.12 µg/mL (≈ 9.25 µM)
Bacillus cereus
  MIC: 0.78 µg/mL (≈ 2.31 µM)
Enterococcus faecalis
  MIC: 3.12 µg/mL (≈ 9.25 µM)
Klebsiella pneumoniae
  MIC: 1.56 µg/mL (≈ 4.62 µM)

## CN[C@H](CC(C)C)C(=O)N[C@H]1C(=O)N[C@@H](CC(N)=O)C(=O)N[C@H]2C(=O)N[C@H]3C(=O)N[C@H](C(=O)N[C@H](C(=O)O)c4cc(O)cc(O)c4-c4cc3ccc4O)[C@H](O)c3ccc(c(Cl)c3)Oc3cc2cc(c3O[C@@H]2O[C@H](CO)[C@@H](O)[C@H](O)[C@H]2O[C@H]2C[C@](C)(N)[C@H](O)[C@H](C)O2)Oc2ccc(cc2Cl)[C@H]1O [VANCOMYCIN]
Streptococcus pyogenes
  MIC: 0.39 µg/mL (≈ 0.269 µM)
Staphylococcus aureus [1]
  MIC: 0.39 µg/mL (≈ 0.269 µM)
Staphylococcus aureus [2]
  MIC: 6.25 µg/mL (≈ 4.31 µM)
Staphylococcus aureus [3]
  MIC: 1.56 µg/mL (≈ 1.08 µM)
Bacillus cereus
  MIC: 0.19 µg/mL (≈ 0.131 µM)
Enterococcus faecalis
  MIC: 0.78 µg/mL (≈ 0.538 µM)
